From ChEMBL document CHEMBL2016533, “Paviosides A-H, eight new oleane type saponins from Aesculus pavia with cytotoxic activity” (Bioorg Med Chem, 2012)
≈ marks a conversion by molar mass, not a printed value.

Columns and labels:
[1] = system: J774; assay: Cytotoxicity against mouse J774 cells after 72 hrs by MTT assay; assay type: functional, cell-based; conditions: J774, 72 h
Summary of the method: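 J774 murine monocyte/macrophage cells are kept in suspension in stirred bottles (37 °C, DMEM, 10% FBS, 25 mM HEPES, 2 mM glutamine), then plated and allowed 2 h to adhere (37 °C, 5% CO2). Medium is refreshed, 1.2 v/v serial dilutions are added, and cells incubate 72 h. MTT (5 mg/mL) is added for 3 h, then solubilized in 50% DMF/20% SDS, pH 4.5. % dead cells = 100 − (OD treated/OD control)×100.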

[2] = system: WEHI-164; assay: Cytotoxicity against mouse WEHI164 cells after 72 hrs by MTT assay; assay type: functional, cell-based; conditions: WEHI-164, 72 h
Summary of the method: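 WEHI 164 murine fibrosarcoma cells are kept adherent (DMEM, 10% heat-inactivated FBS, 25 mM HEPES), then plated and allowed 2 h to adhere (37 °C, 5% CO2). Medium is refreshed, 1.2 v/v serial dilutions are added, and cells incubate 72 h. MTT (5 mg/mL) is added for 3 h, then solubilized in 50% DMF/20% SDS, pH 4.5. % dead cells = 100 − (OD treated/OD control)×100.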

SMILES | IC50 [1] [µg/mL] | IC50 [2] [µg/mL]
C/C=C(\C)C(=O)O[C@H]1[C@H](OC(C)=O)[C@]2(CO)[C@H](O)C[C@]3(C)C(=CC[C@@H]4[C@@]5(C)CC[C@H](O[C@@H]6O[C@H](C(=O)O)[C@@H](O[C@@H]7O[C@H](CO)[C@H](O)[C@H](O)[C@H]7O)[C@H](O)[C@H]6O[C@@H]6OC[C@@H](O)[C@H](O)[C@H]6O)C(C)(C)[C@@H]5CC[C@]43C)[C@@H]2CC1(C)C [PAVIOSIDEC] | 5.7 (≈ 5.25 µM) | 6.5 (≈ 5.99 µM)
C/C=C(/C)C(=O)O[C@H]1[C@H](OC(C)=O)[C@]2(CO)[C@H](O)C[C@]3(C)C(=CC[C@@H]4[C@@]5(C)CC[C@H](O[C@@H]6O[C@H](C(=O)O)[C@@H](O[C@@H]7OC[C@@H](O)[C@H](O)[C@H]7O)[C@H](O)[C@H]6O[C@@H]6OC[C@@H](O)[C@H](O)[C@H]6O)C(C)(C)[C@@H]5CC[C@]43C)[C@@H]2CC1(C)C [PAVIOSIDEF] | 2.8 (≈ 2.65 µM) | 2.3 (≈ 2.18 µM)
C/C=C(/C)C(=O)O[C@H]1[C@H](OC(C)=O)[C@]2(CO)[C@H](O)C[C@]3(C)C(=CC[C@@H]4[C@@]5(C)CC[C@H](O[C@@H]6O[C@H](C(=O)O)[C@@H](O[C@@H]7O[C@H](CO)[C@@H](O)[C@H](O)[C@H]7O)[C@H](O)[C@H]6O[C@@H]6OC[C@@H](O)[C@H](O)[C@H]6O)C(C)(C)[C@@H]5CC[C@]43C)[C@@H]2CC1(C)C [PAVIOSIDEB] | 5.1 (≈ 4.7 µM) | 4.9 (≈ 4.52 µM)
C/C=C(/C)C(=O)O[C@H]1[C@H](OC(C)=O)[C@]2(CO)[C@H](O)C[C@]3(C)C(=CC[C@@H]4[C@@]5(C)CC[C@H](O[C@@H]6O[C@H](C(=O)O)[C@@H](O[C@@H]7OC[C@@H](O)[C@H](O)[C@H]7O)[C@H](O)[C@H]6O[C@@H]6OC[C@@H](O)[C@H](O)[C@H]6O)[C@](C)(CO)[C@@H]5CC[C@]43C)[C@@H]2CC1(C)C [PAVIOSIDEH] | 3.5 (≈ 3.27 µM) | 3.2 (≈ 2.99 µM)
C/C=C(\C)C(=O)O[C@H]1[C@H](OC(C)=O)[C@]2(CO)[C@H](O)C[C@]3(C)C(=CC[C@@H]4[C@@]5(C)CC[C@H](O[C@@H]6O[C@H](C(=O)O)[C@@H](O[C@@H]7OC[C@@H](O)[C@H](O)[C@H]7O)[C@H](O)[C@H]6O[C@@H]6OC[C@@H](O)[C@H](O)[C@H]6O)[C@](C)(CO)[C@@H]5CC[C@]43C)[C@@H]2CC1(C)C [PAVIOSIDEG] | 3.6 (≈ 3.36 µM) | 3.5 (≈ 3.27 µM)
C/C=C(\C)C(=O)O[C@H]1[C@H](OC(C)=O)[C@]2(CO)[C@H](O)C[C@]3(C)C(=CC[C@@H]4[C@@]5(C)CC[C@H](O[C@@H]6O[C@H](C(=O)O)[C@@H](O[C@@H]7O[C@H](CO)[C@@H](O)[C@H](O)[C@H]7O)[C@H](O)[C@H]6O[C@@H]6OC[C@@H](O)[C@H](O)[C@H]6O)C(C)(C)[C@@H]5CC[C@]43C)[C@@H]2CC1(C)C [PAVIOSIDEA] | 5.7 (≈ 5.25 µM) | 4.8 (≈ 4.42 µM)
C/C=C(/C)C(=O)O[C@H]1[C@H](OC(C)=O)[C@]2(CO)[C@H](O)C[C@]3(C)C(=CC[C@@H]4[C@@]5(C)CC[C@H](O[C@@H]6O[C@H](C(=O)O)[C@@H](O[C@@H]7O[C@H](CO)[C@H](O)[C@H](O)[C@H]7O)[C@H](O)[C@H]6O[C@@H]6OC[C@@H](O)[C@H](O)[C@H]6O)C(C)(C)[C@@H]5CC[C@]43C)[C@@H]2CC1(C)C [PAVIOSIDED] | 6.6 (≈ 6.08 µM) | 7.1 (≈ 6.54 µM)
C/C=C(\C)C(=O)O[C@H]1[C@H](OC(C)=O)[C@]2(CO)[C@H](O)C[C@]3(C)C(=CC[C@@H]4[C@@]5(C)CC[C@H](O[C@@H]6O[C@H](C(=O)O)[C@@H](O[C@@H]7OC[C@@H](O)[C@H](O)[C@H]7O)[C@H](O)[C@H]6O[C@@H]6OC[C@@H](O)[C@H](O)[C@H]6O)C(C)(C)[C@@H]5CC[C@]43C)[C@@H]2CC1(C)C [PAVIOSIDEE] | 2.9 (≈ 2.75 µM) | 2.1 (≈ 1.99 µM)
